Source: PubChem BioAssay (several laboratories)
TAAR1 agonist = human TAAR1 agonism | Q96RJ0 | CHO RD-HGA16 TAAR1, Fluo-8 calcium fluorescence; vehicle wells 0%, saturating PEA agonist 100% | activation, % at 3 µM | 360,000 compounds, 0.99% hits;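 active = activation above the mean activation of all test compounds in the run plus 3 SD, cut at about 38% in these data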
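Test system: RD-HGA16 (CHO) cells co-expressing Gα16 and hTAAR1 / Benchmarks: DMSO vehicle as 0%, PEA at EC100 as 100% / Repeats: no replicates (n 1) / Measure: % activation from peak over basal fluorescence ratio, DMSO-to-PEA scaled / Timing: 17-24 h plating, Fluo-8 75 min 37 °C, 30 min RT / Technique: kinetic Fluo-8 calcium fluorescence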
B2AR ag = activates human beta-2 adrenergic receptor causing internalization; Am2.2-beta2AR cells, FAP receptor internalization, flow cytometry; 340,000 compounds, 0.43% hits; response, % (no concentration beside the values); AID 504454;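 active = response above a set limit, near 3 SD of response in nonfluorescent compounds, cut at about 42% in these data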
TAAR1 antag = human TAAR1 antagonism; AID 624466; inhibition, % at 3 µM; CHO RD-HGA16 TAAR1, Fluo-8 calcium fluorescence, antagonist; 360,000 compounds, 1.5% hits;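 active = inhibition above a per-plate cutoff, the mean inhibition of test compounds on that plate plus 3 SD, cut at about 49% in these data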;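 note: 0% = DMSO plus EC80 beta-PEA response and 100% = DMSO alone without agonist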
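Material: RD-HGA16 CHO cells with stable hTAAR1 and Gα16; Dosing: single nominal final test compound concentration of 3 µM; Schedule: seeding 17-24 h prior, 75-min 37 °C, 30-min RT dye loading; Detection: kinetic Fluo-8 calcium fluorescence measurement; Measure: % inhibition from peak post-agonist over basal fluorescence ratio; Benchmarks: vehicle and agonist controls.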
MC4R ag barr = agonists of human melanocortin 4 receptor (MC4R) beta-arrestin | P32245 | U2OS MC4R beta-arrestin complementation, luminescence; percent of melanotan II response, DMSO zero | activation, % at 8.9 µM | 360,000 compounds, 0.98% hits | AID 540308;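 active = activation above a per-plate cutoff, the mean activation of sample wells on that plate plus 3 SD, cut at about 8% in these data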
Target sequence (P32245 whole entry, looked up): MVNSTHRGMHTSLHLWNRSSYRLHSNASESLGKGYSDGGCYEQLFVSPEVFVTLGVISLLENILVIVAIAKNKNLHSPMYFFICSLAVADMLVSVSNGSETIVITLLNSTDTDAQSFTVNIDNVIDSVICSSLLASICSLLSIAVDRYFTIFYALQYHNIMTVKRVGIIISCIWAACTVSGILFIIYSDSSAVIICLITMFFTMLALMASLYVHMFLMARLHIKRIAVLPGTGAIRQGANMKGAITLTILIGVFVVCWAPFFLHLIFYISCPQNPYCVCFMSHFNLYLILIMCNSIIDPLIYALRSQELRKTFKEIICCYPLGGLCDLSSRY
m5-HT2A agonist = mouse HTR2A agonism via beta-arrestin recruitment | AID 624169 | activation, % at 7.6 µM | 360,000 compounds, 0.66% hits | P35363 | CHO-K1 mHTR2A beta-arrestin complementation, luminescence; percent of 30 µM serotonin response;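 active = activation above a run cutoff, the mean activation of all tested compounds plus 3 SD, cut at about 14% in these data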;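 note: 0% = plate median of compound wells and 100% = 30 µM serotonin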
MC4R antagonist = blocks human MC4R cAMP signaling. MC4R-expressing cells, MTII-stimulated cAMP, LANCE TR-FRET. P32245. inhibition, % at 6.5 µM. 360,000 compounds, 0.48% hits. AID 540295;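 active = inhibition above its plate's cutoff, the mean of tested wells on that plate plus 3 SD, cut at about 29% in these data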;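 note: 0% = Melanotan II alone and 100% = Melanotan II plus saturating MCL0020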
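system = U2OS cells with stable human MC4R expression | also added = Melanotan II challenge after compound preincubation | dosing = one concentration, 6.5 µM nominal | incubation = compound 30 min, challenge 1 h, detection 1 h | measured by = TR-FRET with Eu-cAMP and labeled anti-cAMP, 671 nm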
Active calls of the source: *; . = no result given; + = active, no number. Hits are enriched below; roughly 4.3% of the tested compounds scored in any of these assays.

SMILES	TAAR1 agonist	B2AR ag	TAAR1 antag	MC4R ag barr	m5-HT2A agonist	MC4R antagonist
CC(Oc1ccc(F)cc1)C(=O)Nc1ccc(S(=O)(=O)NC2=NCCCCC2)cc1 (configuration not stated)	44*	1	20	-1	-5	5
COCCNC(=S)NC(=O)CC12CC3CC(CC(C3)C1)C2	9	-3	6	8.3*	2	-10
COc1cccc(CN(C)C(=O)c2ccc(OCC(=O)Nc3cccc(C(F)(F)F)c3)c(OC)c2)c1	9	-4	67*	-2	-10	0
C[C@H](NC(=O)c1ccccc1)C(=O)OCC(=O)Nc1ccc2c(c1)OCO2	1	8	49*	1	1	5
O=c1c(Br)c(Br)cnn1-c1ccccc1	-3	39	23	3	14	24
O=C(Nc1ccncc1)c1cc(-c2ccccc2)nc2ccccc12	6	.	35	9.3*	4	17
Cc1ccc(NC(=O)CCC(=O)N/N=C/c2ccccc2O)cc1	38*	-7	-2	0	-2	16
COc1ccc(OCCCC(=O)Nc2nc(C)c(C(C)=O)s2)cc1	-1	-3	-11	-2	0	1
COc1ccc(-c2noc(CCC(=O)NCc3cccnc3)n2)cc1	1	-8	22	1	3	9
O=C(CCC(=O)Nc1ccc(Br)cc1)N/N=C/c1ccccc1O	38*	-5	47	-2	3	-2
CS(=O)(=O)CCC(C(=O)O)N1C(=O)c2ccc(Oc3ccc(Cl)cc3)cc2C1=O (configuration not stated)	-1	-6	2	-1	-1	-4
COC(=O)c1ccc2c(=O)[nH]c(CSc3nc(C)cs3)nc2c1	0	2	3	1	3	15
CC(=O)Nc1cccc(NS(=O)(=O)c2ccc3c(c2)CCC(=O)N3)c1	2	.	-12	-1	-2	6
O=C(Nc1cccc(S(=O)(=O)NCc2ccco2)c1)c1cc(-c2ccc(F)cc2)nc2ccccc12	11	12	57*	1	-2	28
COc1ccc(-c2ccccc2C2Cc3nnccc3CN2)cc1 (configuration not stated)	4	.	0	.	.	.
Cc1ccccc1CN(C)Cc1cc(=O)oc2c(C)c(C)ccc12	-1	4	51*	1	-3	4
c1ccc2c(C[C@@H]3CNCCN3CC3CCCCC3)cccc2c1	41*	39	-1	4	-4	-4
CC(C)C(=O)Nc1ccc(NC(=S)NC(=O)c2cc3ccccc3o2)cc1	5	1	23	-1	3	2
Cc1ccc([C@@H]2CC(=O)[C@@H]3CN(S(=O)(=O)c4ccc(C)cc4)[C@H](c4cccc(Cl)c4)C[C@@H]3N2S(=O)(=O)c2ccc(Cl)cc2)cc1	1	.	-1	1	0	6
O=C(Nc1ccnn1C1CCN(C(=O)c2cccc(Cl)c2)CC1)C1CCOC1 (configuration not stated)	2	-2	-34	-4	1	4
C[C@@H]1CN([C@H](C)CO)C(=O)c2cc(NS(=O)(=O)c3ccccc3)ccc2O[C@@H](C)CCCCO[C@@H]1CN(C)Cc1ccc(Cl)c(Cl)c1	8	.	-33	.	.	.
Cc1oc(-c2cccc3ccccc23)nc1CN1CCN(c2ncnc3ccccc23)CC1	11	1	57*	0	4	1
O=C(Nc1ccc(Br)cc1)c1cc(-c2ccncc2)nc2ccccc12	2	1	5	0	-8	6
Cc1cc(C)n2c(Nc3c(C)cccc3C)c(-c3cccnc3)nc2n1	0	.	1	.	1	.
CC1(c2ccc([N+](=O)[O-])cc2)NC(=O)N(CC(=O)Nc2cccnc2Cl)C1=O (configuration not stated)	57*	-2	21	-3	1	-11
SMILES	TAAR1 agonist	B2AR ag	TAAR1 antag	MC4R ag barr	m5-HT2A agonist	MC4R antagonist
CCN1CC2=C(OC(N)=C(C#N)C2c2cccs2)/C(=C/c2cccs2)C1 (configuration not stated)	18	19	34	-1	0	-2
CCOC(=O)CN1C(=O)S/C(=C/C=C/c2ccc(N(C)C)cc2)C1=O	45*	-45	30	-1	0	4
COc1ccc2nc(C(F)(F)C(F)(F)F)c(C#N)c(N)c2c1	42*	3	5	4	-3	-9
COC(=O)c1ccccc1-c1c2ccc(=N)cc-2oc2cc(N)ccc12	+	.	105*	-2	-12	-8
O=C(Nc1ccccn1)c1ccc(Cl)c(S(=O)(=O)N2CCc3ccccc32)c1	5	1	14	1	-5	13
COC(=O)c1ccc2nc(-c3cccc(Cl)c3)c(Cc3ccccc3C(F)(F)F)n2c1	0	.	-19	.	.	.
Cc1ccc(NC(=O)c2ccc(C#CC3(O)CCCCC3)cc2)cc1C	9	3	21	9.0*	-1	6
C[C@H](NC(=O)[C@@H]1CSC2c3ccccc3C(=O)N21)C(=O)NC1CCCC1 (some centres not stated)	2	1	-28	0	3	3
O=C(CN1CCN(Cc2ccccc2F)CC1)Nc1ccccc1Cl	2	-7	-6	-1	-1	9
COc1cccc(C2CC(c3ccc(Cl)cc3Cl)Nc3nc(N)nn32)c1 (configuration not stated)	17	-4	0	9.2*	-2	11
Cc1cc(C)c(S(=O)(=O)/N=C2/C=C(Sc3ncn[nH]3)C(=O)c3ccccc32)cc1C	30	49*	45	-4	4	62*
CN(C)S(=O)(=O)c1ccc(-c2csc(N/N=C/c3ccco3)n2)cc1	30	25	79*	3	7	8
CC(C)CNC(=S)NC(=O)c1csc([N+](=O)[O-])c1	-2	-3	-7	-3	-2	4
Cc1ccc(CNC(=O)CCCn2nc(C)c3c(C)n(-c4ccccc4)nc3c2=O)cc1	3	-3	-7	-3	-6	5
COc1cccc(-n2c(SCC(N)=O)nc3c([nH]c4ccccc43)c2=O)c1	11	4	9	-2	3	-1
CC(C)(C)c1ccc(NC(=O)COC(=O)C2(C)CC2(Cl)Cl)cc1 (configuration not stated)	8	6	52*	-3	-7	3
COc1ccc(NC(=O)CSc2nnc(CCC(=O)Nc3ccc(C)c(Cl)c3)n2C)cc1	16	0	-25	0	-2	6
